Columns and labels:
[1] = tested on: male Sprague Dawley rats; experiment: Bradykinin-induced thermal hyperalgesia, paw withdrawal latency; type: in vivo; settings: rat hindpaw i.pl., JA-2 5 μM 25 μl 30 min before BK 0.1 μM 25 μl; n=6-10
How it was run: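 Male Sprague-Dawley rats (200-250 g), tested in the light phase after 30 min acclimation. Blinded Hargreaves thermal latency, with baseline set near 10 s and a 20 s cutoff, taken as the mean of triplicate readings at least 30 s apart. Intraplantar s.c. vehicle (50% DMSO/0.9% saline) or test compound (5 μM), 25 μl; latency read 30 min later. BK (0.1 or 1 μM, 25 μl) then injected into the same paw; latency read at 5 min.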

[2] = biological target: EP24.15; settings: read-out: Ki for inhibiting EP24.15; cited from earlier work
[3] = tested on: EP24.16; settings: EP24.15 preferentially over EP24.16; cited from earlier work
[4] = prolonged incubation in various tissues; cited from earlier work
[5] = cited from earlier work

Molecule	effect on response to sub-threshold BK (0.1 μM), thermal hyperalgesia [1]	Ki [2] [nM]	times more potent at inhibiting EP24.15 than EP24.16 (selectivity) [3]	retention of activity after incubation in tissues (stability) [4]	potentiation of antinociceptive effects of co-administered opioid peptides ([5]; co-administered with Met-enkephalin-Arg-Gly-Leu and dynorphin A1-8)	antinociception ([5]; intracerebroventricular administration, time and dose-dependent)
C[C@H](NC(CCc1ccccc1)C(=O)O)C(=O)NC(C)(C)C(=O)N[C@@H](Cc1ccc(O)cc1)C(=O)Nc1ccc(C(=O)O)cc1 (stereo partly drawn) [JA-2]	resulted in a nociceptive response	23	20-30 fold	retains its activity after prolonged incubation in various tissues		
N-[1-(R,S)-carboxy-3-phenylpropyl]-Ala-Ala-Tyr-p-aminobenzoate [cFP]					potentiate the antinociceptive effects	significant antinociception

Reference: paper PMC3114295 (Pain, 2011)
